# Results taken from ChEMBL document CHEMBL1150866, “Chemical constituents from Lippia sidoides and cytotoxic activity” (J Nat Prod, 2001).
# Experiments:
# Assay type in all cases: functional, cell-based
# [1] = test system: CCRF-CEM; test: Cytotoxicity against human CEM cells after 3 days by MTT assay; settings: 72 h
# Procedure, shortened: (§1)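 Suspension cells were kept in RPMI1640 with 10% FBS and seeded at 0.5×10^6 cells/100 μL without preincubation. Fresh medium holding 0.39–25 μg/mL drug was added, and cells were exposed for 3 days. MTT in serum-free medium was then given for 3 h at 37 °C, the formazan dissolved in DMSO, and absorbance read at 550 nm.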
# [2] = test system: HL-60; test: Cytotoxicity against human HL60 cells after 3 days by MTT assay; settings: HL-60, 72 h; procedure, shortened: as §1
# [3] = test system: SW1573; test: Cytotoxicity against human SW1573 cells after 3 days by MTT assay; settings: SW1573, 72 h
# Procedure, shortened: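 Adherent cells were grown in RPMI1640 with 10% FBS, plated at 0.2×10^5 cells/100 μL, and left 24 h to attach. Drug in fresh medium was applied at 0.39–25 μg/mL for 3 days. Viability was by MTT in serum-free medium for 3 h at 37 °C, with DMSO solubilization and absorbance at 550 nm.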
compound,measurement,setting,value
CC(=O)Oc1c(-c2c3c(c4ccccc4c2OC(C)=O)OC(C)(C)C=C3)c2c(c3ccccc13)OC(C)(C)C=C2,IC50,[1],> 10 µg/mL
same,IC50,[2],> 10 µg/mL
same,IC50,[3],> 10 µg/mL
O=c1cc(-c2ccc(O)c(O)c2)oc2cc(O[C@@H]3O[C@H](CO)[C@@H](O)[C@H](O)[C@H]3O)cc(O)c12 [GALUTEOLIN],IC50,[1],> 10 µg/mL
same,IC50,[2],> 10 µg/mL
same,IC50,[3],> 10 µg/mL
COc1cc([C@H]2c3cc(O)c(OC)cc3C[C@@H](CO)[C@@H]2CO)ccc1O [ISOLARICIRESINOL],IC50,[1],> 10 µg/mL
same,IC50,[2],> 10 µg/mL
same,IC50,[3],> 10 µg/mL
COc1cc2c(c3ccccc13)OC(C)(C)C=C2 [LAPACHENOL],IC50,[1],> 10 µg/mL
same,IC50,[2],> 10 µg/mL
same,IC50,[3],> 10 µg/mL
CC1=C[C@H]2C3=C(C(=O)c4ccccc4C3=O)[C@]3(O)c4ccccc4C(=O)[C@@]2(/C=C/C(C)(C)O)[C@H]3C1 [LIPPSIDOQUINONE],IC50,[1],2.58 µg/mL
same,IC50,[2],2.38 µg/mL
O=c1cc(-c2ccc(O)c(O)c2)oc2cc(O)cc(O)c12 [LUTEOLIN],IC50,[1],> 10 µg/mL
same,IC50,[2],> 10 µg/mL
same,IC50,[3],> 10 µg/mL
O=c1c(O)c(-c2ccc(O)c(O)c2)oc2cc(O)cc(O)c12 [QUERCETIN],IC50,[1],> 10 µg/mL
same,IC50,[2],> 10 µg/mL
same,IC50,[3],> 10 µg/mL
O=C1c2c(O)cc(O)cc2OC(c2ccc(O)c(O)c2)C1O (stereo unspecified) [TAXIFOLIN],IC50,[1],> 10 µg/mL
same,IC50,[2],> 10 µg/mL
same,IC50,[3],> 10 µg/mL
CC(C)=CC1Oc2c(c3c(c4ccccc24)OC(C)(C)C=C3)C2=C1C(=O)c1ccccc1C2=O (stereo unspecified) [TECOMAQUINONE],IC50,[1],> 10 µg/mL
same,IC50,[2],> 10 µg/mL
same,IC50,[3],> 10 µg/mL
Cc1ccc2c(c1)C(=O)c1ccccc1C2=O [TECTOQUINONE],IC50,[1],> 10 µg/mL
same,IC50,[2],> 10 µg/mL
same,IC50,[3],> 10 µg/mL
CC1(C)C=Cc2c(-c3c4c(c5ccccc5c3O)OC(C)(C)C=C4)c(O)c3ccccc3c2O1 [tectol],IC50,[1],0.78 µg/mL
same,IC50,[2],1.79 µg/mL
